pIC50: −log10 of the molar value. Calls of active or inactive are those of the source. The rule behind the calls is not given here.
Key:
[1] = target: Tyrosine-protein kinase JAK2 (Homo sapiens) (UniProt O60674); settings: KARPAS-1106P, dose 8-1000 nM, time 3.0 hrs
[2] = system: Tyrosine-protein kinase JAK2 (Homo sapiens), O60674 [V617F]; settings: HEL 92.1.7, dose 8-1000 nM, time 3.0 hrs
[3] = system: Tyrosine-protein kinase JAK2 (Homo sapiens), O60674 [V617F]; settings: SET2, dose 8-1000 nM, time 3.0 hrs
[4] = system: Tyrosine-protein kinase JAK2 (Homo sapiens), O60674 [V617F]; settings: SET2, dose 1000.0 nM, time 3.0 hrs
[5] = target: Tyrosine-protein kinase JAK2 (Homo sapiens) (UniProt O60674); settings: HEK-293T, dose 8-1000 nM, time 3.0 hrs
PC-3 = assay: Antiproliferative activity against human PC-3 cells assessed as inhibition of cell viability incubated for 48 hrs by CellTiterGlo assay; type: functional, cell-based; settings: PC-3, 48 h
Method in brief: (§1)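 Cells seeded at 30–50% confluency in 96-well plates, then treated the next day in triplicate at up to 10 μM for 48 h. Viability read by CellTiter-Glo luminescence. IC50 taken from fitted dose–response curves.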

BaF3 = assay: Antiproliferative activity against mouse BaF3 cells harboring JAK2 V617F mutant assessed as inhibition of cell viability incubated for 48 hrs by CellTiterGlo assay; type: functional, cell-based; settings: BaF3, 48 h
Method in brief: as §1

Mus musculus [6] = assay: In vivo inhibition of JAK2 V617F mutant in SCID Beige mouse xenografted with human SET2 cells assessed as decreased STAT5 phosphorylation at Y694 at 75 to 150 mg/kg, po administered for 18 days and measured after 3 hrs by Western blotting analysis; type: functional, organism-based; settings: dose 75-150 mg/kg, time 18.0 day
Method in brief: (§2)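 Subcutaneous SET-2 tumors in SCID beige mice. Single oral doses of 75 or 150 mg/kg were given at about 300 mm3 tumor size; in the chronic arm, dosing ran for 18 days. Tumors were collected 3 h post-dose, lysed, and immunoblotted for pJAK2 (Y1007/8) and pSTAT5.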

[7] = Cytotoxicity against human EPC cells derived from polycythemia vera patients assessed as inhibition of cell viability incubated for 48 hrs by CellTiterGlo assay; type: toxicity, cell-based
Method in brief: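 Erythroid progenitors expanded from PBMCs of PV patients or normal volunteers using a 2-step protocol. On day 12 of expansion, cells were exposed to compound for 48 h and viability was read by CellTiter-Glo. Day-12 cells were phenotyped by CD71/CD235A flow staining.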

SET-2 [8] = assay: Anti-tumor activity against human SET2 cells xenografted in SCID Beige mouse assessed as tumor growth inhibition at 75 mg/kg, po administered for 18 days and measured twice a week relative to control; type: functional; settings: SET-2, 432 h, time 18 day, read-out: TGI
Method in brief: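 SCID beige mice received 5 × 10^6 SET-2 cells subcutaneously in the right flank, in serum-free medium mixed 1:1 with Matrigel. Dosing began when tumors averaged about 280 mm3 (day 31). Oral gavage at 10 ml/kg for 18 consecutive days, 12 mice per group. Caliper volume = (w² × l)/2. Animals were killed 3 h after the final dose.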

COLO 205 = assay: Antiproliferative activity against human COLO 205 cells assessed as inhibition of cell viability incubated for 48 hrs by CellTiterGlo assay; type: functional, cell-based; settings: COLO 205, 48 h
Method in brief: as §1

A549 = assay: Antiproliferative activity against human A549 cells assessed as inhibition of cell viability incubated for 48 hrs by CellTiterGlo assay; type: functional, cell-based; settings: A549, 48 h
Method in brief: as §1

U-266 = assay: Antiproliferative activity against human U-266 cells assessed as inhibition of cell viability incubated for 48 hrs by CellTiterGlo assay; type: functional, cell-based; settings: U-266, 48 h
Method in brief: as §1

Jurkat E6.1 = assay: Antiproliferative activity against human Jurkat E6.1 cells assessed as inhibition of cell viability incubated for 48 hrs by CellTiterGlo assay; type: functional, cell-based; settings: Jurkat E6.1, 48 h
Method in brief: as §1

[9] = system: Tyrosine-protein kinase JAK2 (Homo sapiens), O60674 [V617F]; settings: SET2, dose 8-1000 nM, time 3.0 hrs; remark: listed apart in the source
[10] = Antiproliferative activity against mouse 32D cells harboring JAK2 assessed as inhibition of cell viability incubated for 48 hrs by CellTiterGlo assay; type: functional, cell-based
Method in brief: as §1

[11] = target: Tyrosine-protein kinase JAK2 (Homo sapiens) (UniProt O60674); settings: Jurkat, dose 8-1000 nM, time 3.0 hrs
MCF7 = assay: Antiproliferative activity against human MCF7 cells assessed as inhibition of cell viability incubated for 48 hrs by CellTiterGlo assay; type: functional, cell-based; settings: MCF7, 48 h
Method in brief: as §1

Mus musculus [12] = assay: In vivo inhibition of JAK2 V617F mutant in SCID Beige mouse xenografted with human SET2 cells assessed as increased JAK2 phosphorylation at Y1007/8 by immunoblotting analysis; type: functional, organism-based; settings: dose 75-150 mg/kg, route po
Method in brief: as §2

[13] = system: KATO III stomach cancer cell line; assay: Antiproliferative activity against human KATO III stomach cancer cell line assessed as inhibition of cell viability incubated for 48 hrs by CellTiterGlo assay; type: functional, cell-based
Method in brief: as §1

HCT-116 = assay: Antiproliferative activity against human HCT-116 cells assessed as inhibition of cell viability incubated for 48 hrs by CellTiterGlo assay; type: functional, cell-based; settings: HCT-116, 48 h
Method in brief: as §1

A2780 = assay: Antiproliferative activity against human A2780 cells assessed as inhibition of cell viability incubated for 48 hrs by CellTiterGlo assay; type: functional, cell-based; settings: A2780, 48 h
Method in brief: as §1

SET-2 [14] = assay: Induction of cell cycle arrest in human SET2 cells expressing JAK2 V617F mutant assessed as decrease in accumulation of cells at S-phase incubated for 24 hrs by PI staining based flow cytometry; type: functional
Method in brief: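 Cells were fixed in 70% ice-cold ethanol and stained with propidium iodide, then analysed by flow cytometry for cell-cycle distribution.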

[15] = system: Tyrosine-protein kinase JAK2 (Homo sapiens), O60674 [V617F]; settings: SET2, dose 8-1000 nM, time 3.0 hrs; remark: listed apart in the source
[16] = system: Tyrosine-protein kinase JAK2 (Homo sapiens), O60674 [V617F]; settings: HEL 92.1.7, dose 8-1000 nM, time 3.0 hrs; remark: listed apart in the source

Sequence of Tyrosine-protein kinase JAK2 (Homo sapiens) (O60674 whole entry): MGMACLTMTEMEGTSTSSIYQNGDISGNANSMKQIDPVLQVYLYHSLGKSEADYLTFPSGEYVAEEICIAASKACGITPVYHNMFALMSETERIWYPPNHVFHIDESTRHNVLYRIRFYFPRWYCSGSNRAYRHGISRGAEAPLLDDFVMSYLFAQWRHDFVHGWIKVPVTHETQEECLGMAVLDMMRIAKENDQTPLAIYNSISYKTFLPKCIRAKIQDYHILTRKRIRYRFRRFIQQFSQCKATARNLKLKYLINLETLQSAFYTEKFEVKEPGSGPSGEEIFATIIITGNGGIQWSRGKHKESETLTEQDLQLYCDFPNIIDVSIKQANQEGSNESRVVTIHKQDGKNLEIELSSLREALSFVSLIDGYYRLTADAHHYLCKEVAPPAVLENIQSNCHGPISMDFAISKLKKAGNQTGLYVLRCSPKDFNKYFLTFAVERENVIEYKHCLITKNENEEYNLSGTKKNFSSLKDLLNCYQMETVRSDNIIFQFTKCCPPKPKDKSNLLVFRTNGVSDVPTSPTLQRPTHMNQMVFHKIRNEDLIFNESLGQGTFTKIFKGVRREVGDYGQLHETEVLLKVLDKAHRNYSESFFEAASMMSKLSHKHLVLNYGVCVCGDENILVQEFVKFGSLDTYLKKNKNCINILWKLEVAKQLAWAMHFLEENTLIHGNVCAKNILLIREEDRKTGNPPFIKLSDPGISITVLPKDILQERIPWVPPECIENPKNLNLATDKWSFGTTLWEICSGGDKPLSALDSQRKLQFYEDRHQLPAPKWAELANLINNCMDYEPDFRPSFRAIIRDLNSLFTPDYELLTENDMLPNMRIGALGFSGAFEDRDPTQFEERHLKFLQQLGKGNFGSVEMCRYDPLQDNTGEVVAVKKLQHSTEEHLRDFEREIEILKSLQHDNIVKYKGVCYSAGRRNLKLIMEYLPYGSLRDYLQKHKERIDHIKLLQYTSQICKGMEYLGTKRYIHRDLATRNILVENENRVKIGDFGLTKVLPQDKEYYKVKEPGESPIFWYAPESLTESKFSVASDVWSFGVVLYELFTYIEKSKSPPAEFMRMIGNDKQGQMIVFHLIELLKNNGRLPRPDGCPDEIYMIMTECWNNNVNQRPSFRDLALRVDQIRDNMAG
Sequence of Tyrosine-protein kinase JAK2 (Homo sapiens), O60674 [V617F] (O60674 whole entry V617F): as the sequence (O60674 whole entry) above, with V617F counted along it

SMILES: C1=N/C2=N/c3ccc(OCCN4CCCC4)c(c3)COC/C=C/COCc3cccc(c3)C(=C1)N2 [PACRITINIB]
- inhibition [1]: Active
- inhibition [2]: Active
- inhibition [3]: Dose-Dependent Effect
- inhibition [4]: Active
- inhibition [5]: Dose-Dependent Effect
- pIC50 (PC-3): 6.11
- pIC50 (BaF3): 6.80
- Activity (Mus musculus [6]): Active
- pIC50 [7]: 6.59
- inhibition in vivo at 75 mg/kg (SET-2 [8]): 40%
- pIC50 (COLO 205): 5.58
- pIC50 (A549): 5.59
- pIC50 (U-266): 5.87
- pIC50 (Jurkat E6.1): 6.08
- inhibition [9]: Dose-Dependent Effect
- pIC50 [10]: 6.40
- inhibition [11]: Active
- pIC50 (MCF7): 6.07
- Activity (Mus musculus [12]): Dose-Dependent Effect
- pIC50 [13]: 5.69
- pIC50 (HCT-116): 5.77
- pIC50 (A2780): 6.18
- Activity (SET-2 [14]): Dose-Dependent Effect
- inhibition [15]: Active
- inhibition [16]: Dose-Dependent Effect
